Experimental data: ChEMBL document CHEMBL1146728, “Statin-derived 1,3-oxazinan-2-ones as submicromolar inhibitors of LFA-1/ICAM-1 interaction: stabilization of the metabolically labile vanillyl side chain” (Bioorg Med Chem Lett, 2004)

Experiments:
[1] = molecular target: T1, Intercellular adhesion molecule (ICAM-1), Integrin alpha-L/beta-2 (Homo sapiens, UniProt P05107+P20701); assay: Inhibition of HUT78 cell adhesion to immobilized ICAM-1 protein; format: functional, cell-based
[2] = test system: Mus musculus; assay: Anti-inflammatory activity against murine model of allergic contact dermatitis (mACD) after single oral administration (1 mg/kg) (in vivo); format: functional
Procedure, shortened: (§1)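 Oxazolone-sensitized mice, eight per group, challenged with 10 µL of 2.0% oxazolone on the inner surface of the right ear; unchallenged left ear served as control. Single oral dose of compound given 2 h after challenge. Ear weight difference at 24 h used as swelling measure. Result is % inhibition versus vehicle controls, mean ± SEM, ANOVA/Dunnett or H/U-test.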

[3] = Intrinsic clearance in human liver microsomes was determined; format: ADME, Microsome; settings: read-out: Clearance
Procedure, shortened: (§2)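 Pooled liver microsomes at 0.15 mg/mL protein, compound at 1 µM, in 100 mM phosphate buffer pH 7.4 with 5 mM MgCl2, 1 mM EDTA, 0.35 mg/mL albumin and alamethicin, at 37°C. Started with final 4 mM UDPGA plus 1 mM NADPH and stopped at 5 and 20 min with ACN containing 0.02% FA. Single incubations, clearance in µL/min/mg.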

[4] = Intrinsic clearance in rat liver microsomes was determined; format: ADME, Microsome; settings: read-out: Clearance; procedure, shortened: as §2
[5] = molecular target: T1, Intercellular adhesion molecule (ICAM-1), Integrin alpha-L/beta-2; assay: In vitro inhibition of recombinant ICAM-1 binding to purified immobilized LFA-1 using cell-free assay; format: functional
[6] = test system: Mus musculus; assay: Anti-inflammatory activity against murine model of allergic contact dermatitis (mACD) after single oral administration (0.1 mg/kg) (in vivo); format: functional; procedure, shortened: as §1

T1 sequence (P20701 whole entry): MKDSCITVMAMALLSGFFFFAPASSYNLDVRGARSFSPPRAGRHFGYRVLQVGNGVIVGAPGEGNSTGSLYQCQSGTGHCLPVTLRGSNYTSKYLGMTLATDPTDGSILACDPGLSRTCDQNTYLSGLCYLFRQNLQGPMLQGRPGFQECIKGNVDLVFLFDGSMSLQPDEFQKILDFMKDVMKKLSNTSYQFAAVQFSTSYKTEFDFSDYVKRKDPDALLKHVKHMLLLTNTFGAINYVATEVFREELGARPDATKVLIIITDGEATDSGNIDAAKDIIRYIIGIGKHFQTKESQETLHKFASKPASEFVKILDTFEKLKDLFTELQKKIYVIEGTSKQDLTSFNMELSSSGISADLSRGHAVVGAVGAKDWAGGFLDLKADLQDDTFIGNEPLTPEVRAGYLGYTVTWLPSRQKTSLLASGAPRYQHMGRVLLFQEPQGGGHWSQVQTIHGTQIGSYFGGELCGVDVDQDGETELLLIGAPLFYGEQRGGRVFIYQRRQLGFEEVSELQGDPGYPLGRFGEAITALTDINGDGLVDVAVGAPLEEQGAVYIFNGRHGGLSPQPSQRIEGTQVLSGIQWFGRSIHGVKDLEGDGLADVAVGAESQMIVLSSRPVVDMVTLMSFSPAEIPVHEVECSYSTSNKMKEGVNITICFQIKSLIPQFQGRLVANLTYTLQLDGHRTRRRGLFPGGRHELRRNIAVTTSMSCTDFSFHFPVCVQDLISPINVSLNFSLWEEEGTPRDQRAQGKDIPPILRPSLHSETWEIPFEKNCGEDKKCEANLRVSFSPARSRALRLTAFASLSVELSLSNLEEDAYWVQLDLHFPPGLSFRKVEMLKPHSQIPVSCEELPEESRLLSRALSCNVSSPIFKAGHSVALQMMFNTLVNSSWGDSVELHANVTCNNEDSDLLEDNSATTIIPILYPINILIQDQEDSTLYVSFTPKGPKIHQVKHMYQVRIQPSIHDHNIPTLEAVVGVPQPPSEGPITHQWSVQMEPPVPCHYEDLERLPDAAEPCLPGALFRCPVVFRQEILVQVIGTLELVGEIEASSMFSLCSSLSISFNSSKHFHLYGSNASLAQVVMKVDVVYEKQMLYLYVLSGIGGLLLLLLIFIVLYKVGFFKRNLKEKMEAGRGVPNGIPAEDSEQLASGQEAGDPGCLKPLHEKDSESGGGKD
T1 sequence (P05362 whole entry, further chain): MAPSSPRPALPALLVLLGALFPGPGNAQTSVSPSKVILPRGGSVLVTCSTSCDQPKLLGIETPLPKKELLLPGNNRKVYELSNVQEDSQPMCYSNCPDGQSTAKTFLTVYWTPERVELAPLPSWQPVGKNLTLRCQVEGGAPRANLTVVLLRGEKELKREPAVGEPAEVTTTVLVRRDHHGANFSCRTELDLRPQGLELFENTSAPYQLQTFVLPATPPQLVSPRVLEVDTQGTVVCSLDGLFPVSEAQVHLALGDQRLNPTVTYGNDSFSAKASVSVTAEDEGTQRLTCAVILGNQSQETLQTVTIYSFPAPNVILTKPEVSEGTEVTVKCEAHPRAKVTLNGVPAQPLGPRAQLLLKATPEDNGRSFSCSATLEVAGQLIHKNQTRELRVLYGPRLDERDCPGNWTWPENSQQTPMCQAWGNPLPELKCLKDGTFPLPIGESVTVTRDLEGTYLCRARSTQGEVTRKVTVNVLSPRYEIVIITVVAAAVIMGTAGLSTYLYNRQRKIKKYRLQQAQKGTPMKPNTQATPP
T1 sequence (P05107 whole entry): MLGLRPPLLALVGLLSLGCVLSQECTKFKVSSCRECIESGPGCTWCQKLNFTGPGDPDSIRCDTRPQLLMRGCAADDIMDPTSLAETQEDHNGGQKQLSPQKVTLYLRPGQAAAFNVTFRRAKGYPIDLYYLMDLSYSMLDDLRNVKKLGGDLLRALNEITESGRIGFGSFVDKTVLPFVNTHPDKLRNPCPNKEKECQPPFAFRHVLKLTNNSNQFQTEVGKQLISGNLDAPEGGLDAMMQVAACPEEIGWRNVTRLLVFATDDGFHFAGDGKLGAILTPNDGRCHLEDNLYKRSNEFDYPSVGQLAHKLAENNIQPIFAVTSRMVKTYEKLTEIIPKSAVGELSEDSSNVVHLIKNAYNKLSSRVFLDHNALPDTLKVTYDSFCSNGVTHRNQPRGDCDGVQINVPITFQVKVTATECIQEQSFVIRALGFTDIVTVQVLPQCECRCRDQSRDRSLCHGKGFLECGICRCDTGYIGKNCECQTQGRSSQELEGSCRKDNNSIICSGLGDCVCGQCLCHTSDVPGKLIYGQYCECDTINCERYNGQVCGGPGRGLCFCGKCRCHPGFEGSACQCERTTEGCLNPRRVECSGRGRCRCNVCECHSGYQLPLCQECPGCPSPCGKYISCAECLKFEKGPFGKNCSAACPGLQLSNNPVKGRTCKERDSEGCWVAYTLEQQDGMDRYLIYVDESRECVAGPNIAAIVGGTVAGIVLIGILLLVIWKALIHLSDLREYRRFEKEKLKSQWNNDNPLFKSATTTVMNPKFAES

Q: Which IC50 [1] does the source give for `CC[C@H](C)C(=O)O[C@H]1C[C@@H](C)C=C2C=C[C@H](C)[C@H](CC[C@@H]3C[C@H](CC(=O)NC)N(Cc4ccc(C(=O)O)cc4)C(=O)O3)[C@H]21` here?
A: > 30 µM

Q: And the Inhibition [2]?
A: 21%

Q: And the microsomal CLint [3]?
A: 205 µL/min/mg

Q: And the microsomal CLint [4]?
A: 214 µL/min/mg

Q: And the IC50 [5]?
A: 0.87 µM

Q: What does the source list for `CC[C@H](C)C(=O)O[C@H]1C[C@@H](C)C=C2C=C[C@H](C)[C@H](CC[C@@H]3C[C@H](CC(=O)OC)N(CCc4ccc(O)c(OC)c4)C(=O)O3)[C@H]21`?
A: IC50 [1]: 20.5 µM; Inhibition [2]: 30%; IC50 [5]: 0.64 µM; Inhibition [6]: 9%

Q: Which Inhibition [2] does the source give for `CC[C@H](C)C(=O)O[C@H]1C[C@@H](C)C=C2C=C[C@H](C)[C@H](CC[C@@H]3C[C@H](CC(=O)NC)N(Cc4ccc(C(C)(C)O)cc4)C(=O)O3)[C@H]21` here?
A: 26%

Q: And the microsomal CLint [3]?
A: > 500 µL/min/mg

Q: What about the microsomal CLint [4] of the same compound?
A: > 500 µL/min/mg

Q: And the IC50 [5]?
A: 1.5 µM

Q: And the Inhibition [6]?
A: 9%

Q: For `CC[C@H](C)C(=O)O[C@H]1C[C@@H](C)C=C2C=C[C@H](C)[C@H](CC[C@@H]3C[C@H](CC(=O)NC)N(CCc4ccc(O)c(OC)c4)C(=O)O3)[C@H]21`, which IC50 [1] is on record?
A: 9.5 µM

Q: What about the Inhibition [2] of the same compound?
A: 43%

Q: What about the microsomal CLint [3] of the same compound?
A: > 500 µL/min/mg

Q: And the microsomal CLint [4]?
A: > 500 µL/min/mg

Q: And the IC50 [5]?
A: 0.8 µM

Q: And the Inhibition [6]?
A: 29%

Q: Which results are given for `CC[C@H](C)C(=O)O[C@H]1C[C@@H](C)C=C2C=C[C@H](C)[C@H](CC[C@@H]3C[C@H](CC(=O)OC)N(Cc4cccc(OC)c4)C(=O)O3)[C@H]21`?
A: IC50 [1]: 4.5 µM; Inhibition [2]: 23%; IC50 [5]: 0.68 µM

Q: Which results are given for `CC[C@H](C)C(=O)O[C@H]1C[C@@H](C)C=C2C=C[C@H](C)[C@H](CC[C@@H]3C[C@H](CC(=O)NC)N(Cc4ccc5c(c4)OC(F)(F)O5)C(=O)O3)[C@H]21`?
A: IC50 [1]: 5.59 µM; Inhibition [2]: 19%; microsomal CLint [3]: > 500 µL/min/mg; microsomal CLint [4]: 207 µL/min/mg; IC50 [5]: 1.15 µM

Q: For `CC[C@H](C)C(=O)O[C@H]1C[C@@H](C)C=C2C=C[C@H](C)[C@H](CC[C@@H]3C[C@H](CC(=O)OC)N(Cc4ccc5c(c4)OC(F)(F)O5)C(=O)O3)[C@H]21`, which IC50 [1] is on record?
A: > 30 µM

Q: What about the Inhibition [2] of the same compound?
A: -3%

Q: And the IC50 [5]?
A: > 30 µM

Q: With `CC[C@H](C)C(=O)O[C@H]1C[C@@H](C)C=C2C=C[C@H](C)[C@H](CC[C@@H]3C[C@H](CC(=O)OC)N(Cc4ccc(O)c(OC)c4)C(=O)O3)[C@H]21` as the compound, how does the IC50 [1] read?
A: 0.12 µM

Q: What about the Inhibition [2] of the same compound?
A: 46%

Q: And the IC50 [5]?
A: 0.05 µM

Q: And the Inhibition [6]?
A: 16%

Q: With `CC[C@H](C)C(=O)O[C@H]1C[C@@H](C)C=C2C=C[C@H](C)[C@H](CC[C@@H]3C[C@H](CC(=O)NC)N(Cc4ccc(C(=O)NC)cc4)C(=O)O3)[C@H]21` as the compound, how does the IC50 [1] read?
A: > 30 µM

Q: And the Inhibition [2]?
A: 26%

Q: And the microsomal CLint [3]?
A: > 500 µL/min/mg

Q: What about the microsomal CLint [4] of the same compound?
A: > 500 µL/min/mg

Q: What about the IC50 [5] of the same compound?
A: 0.62 µM

Q: And the Inhibition [6]?
A: 32%

Q: With `CC[C@H](C)C(=O)O[C@H]1C[C@@H](C)C=C2C=C[C@H](C)[C@H](CC[C@@H]3C[C@H](CC(=O)OC)N(Cc4ccc(C(=O)NC)cc4)C(=O)O3)[C@H]21` as the compound, how does the IC50 [1] read?
A: > 30 µM

Q: What about the Inhibition [2] of the same compound?
A: 8%

Q: What about the IC50 [5] of the same compound?
A: 1.3 µM

Q: With `CC[C@H](C)C(=O)O[C@H]1C[C@@H](C)C=C2C=C[C@H](C)[C@H](CC[C@@H]3C[C@H](CC(=O)NC)N(Cc4ccc(O)c(OC)c4)C(=O)O3)[C@H]21` as the compound, how does the IC50 [1] read?
A: 0.25 µM

Q: What about the Inhibition [2] of the same compound?
A: 47%

Q: And the microsomal CLint [3]?
A: > 500 µL/min/mg

Q: And the microsomal CLint [4]?
A: > 500 µL/min/mg

Q: And the IC50 [5]?
A: 0.05 µM

Q: What about the Inhibition [6] of the same compound?
A: 39%

Q: Which IC50 [1] does the source give for `CC[C@H](C)C(=O)O[C@H]1C[C@@H](C)C=C2C=C[C@H](C)[C@H](CC[C@@H]3C[C@H](CC(=O)NC)N(Cc4ccc5c(c4)OCO5)C(=O)O3)[C@H]21` here?
A: 6.42 µM

Q: And the Inhibition [2]?
A: 29%

Q: What about the microsomal CLint [3] of the same compound?
A: 383 µL/min/mg

Q: What about the microsomal CLint [4] of the same compound?
A: 100 µL/min/mg

Q: And the IC50 [5]?
A: 0.17 µM

Q: And the Inhibition [6]?
A: 28%

Q: Which IC50 [1] does the source give for `CC[C@H](C)C(=O)O[C@H]1C[C@@H](C)C=C2C=C[C@H](C)[C@H](CC[C@@H]3C[C@H](CC(=O)OC)N(Cc4ccc(C(C)(C)O)cc4)C(=O)O3)[C@H]21` here?
A: 7.69 µM

Q: What about the Inhibition [2] of the same compound?
A: 33%

Q: And the IC50 [5]?
A: 3 µM

Q: What about the Inhibition [6] of the same compound?
A: 12%

Q: Which results are given for `CC[C@H](C)C(=O)O[C@H]1C[C@@H](C)C=C2C=C[C@H](C)[C@H](CC[C@@H]3C[C@H](CC(=O)OC)N(Cc4ccc5c(c4)OCO5)C(=O)O3)[C@H]21`?
A: IC50 [1]: 2.59 µM; Inhibition [2]: 42%; IC50 [5]: 1 µM; Inhibition [6]: 32%

Q: What does the source list for `CC[C@H](C)C(=O)O[C@H]1C[C@@H](C)C=C2C=C[C@H](C)[C@H](CC[C@@H]3C[C@H](CC(=O)NC)N(Cc4cccc(OC)c4)C(=O)O3)[C@H]21`?
A: IC50 [1]: 6.5 µM; Inhibition [2]: 21%; microsomal CLint [3]: 55 µL/min/mg; microsomal CLint [4]: 123 µL/min/mg; IC50 [5]: 0.27 µM
